The nature of the data set: Toxicity liver stage against HepG2, at 10uM. It is filed as cell-based. Set-up: test concentration 10 uM, cell line HepG2-A16-CD81EGFP. The note with it: human, HepG2-A16-CD81EGFP cells; read-out: INHIBITION
An outline of the steps:
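Uninfected HepG2-A16-CD81EGFP cells, 3 × 10^3 per well, 1536-well, plated on prespotted compound at 10 μM final, parasite-free screening media added to match infected plates; puromycin 10 μM positive, DMSO 0.5% negative; run in parallel with 48 h PbLuc assay at 37 °C, 5% CO2; viability by CellTiter-Glo luminescence, normalized to controls.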

The structures appear in SMILES notation.

As to `C1CC(N2Cc3nnn(CC4CC4)c3C(COCC3CC3)C2)C1` (stereo unspecified), the cytotoxicity at 10 µM came to 5.57%.

For the compound `Cc1cccc(CNCC2(O)CCCN(CC3CCCCC3)C2=O)n1` (stereo unspecified), the cytotoxicity at 10 µM was -10.5%. Under `O=C([C@@H]1COC[C@H]2CN(C3CCCC3)C[C@H]21)N1CCCO1` stands -0.262%; under `COC(=O)C(NC(=O)CCOC(C)C)c1cc(F)ccc1F` (stereo unspecified), -4.11%. In the case of `Cc1ccccc1-c1noc(CN2CCc3cncnc3C2)n1`, the cytotoxicity at 10 µM is -11.5%. Take `Cc1ccc(OCCN(C)C(=O)CCCC(N)=O)c(C)c1`: the cytotoxicity at 10 µM was found to be 1.47%.

For the compound `NC(=O)c1cnc(NC2CCC(c3ccccc3)CC2)c(Cl)c1` (stereo unspecified), the cytotoxicity at 10 µM came out at 27.2%. In the case of `CNc1ncc(-c2csc(NC(=O)C[C@H]3COCCN3)n2)cn1` it was -11.9%. Under `c1ncc2c(n1)CN(Cc1nc(-c3ccsc3)no1)CC2` stands -4.77%; under `COCCOc1ccccc1CNCC1COC2(CCCC2)O1` (stereo unspecified), -143%; under `Cc1ncsc1C(=O)NC1CCN(Cc2cccc3c2OCCO3)CC1`, -4.68%.

On to `CN(Cc1ccccn1)C(CO)c1cccc(Br)c1` (stereo unspecified), for which the cytotoxicity at 10 µM is -6.12%. Regarding `COCCN(CC(F)F)c1cc(C(F)(F)F)nc2ncnn12`, the cytotoxicity at 10 µM came to 4.11%. Under `Cc1ncsc1CCN(C)C(=O)CN1CC2(CCCC2)CC1=O` stands 2.19%. Under `CCn1ccnc1CN1CCN(c2cc(C)nc(C3CCCN3)c2)CC1` (stereo unspecified) stands 2.19%. Turning to `Cc1nc(NC(C)C)nc2c1CN(Cc1cccs1)CC2`, the cytotoxicity at 10 µM worked out at 0.718%. Under `O=C(NCCCn1nc2ccccn2c1=O)NC(C1CC1)C1CC1` stands 2.74%; under `COC(=O)c1cc(C(=O)N2CCC(OC)CC2)n(-c2ccccc2)n1`, -15.1%.

As for `CC(=O)c1c(F)cccc1NCC(O)c1ccc(F)c(F)c1` (stereo unspecified), the cytotoxicity at 10 µM came to 13.3%. Under `CN(C)c1ccc(C(O)CNS(=O)(=O)C2CC2)cc1` (stereo unspecified) stands -4.99%; under `CN(C)C(=O)c1cccc(NC(=O)c2cnn(C)c2)c1`, -1.96%.

In the case of `CS(=O)(=O)N[C@@H]1CN(Cc2ccc3ccccc3c2)C[C@H]1O`, the cytotoxicity at 10 µM was -2.92%. In the case of `CN(C)[C@@H]1CCN(C(=O)Cc2cccs2)[C@H]1Cc1cnn(C)c1` it was -72.2%; in that of `CCOC(=O)N1CCN(C(=O)C2Cc3ccccc3CN2C)CC1` (stereo unspecified), -19.2%; in that of `Cc1nc2n(n1)CC(Nc1nc(C(F)(F)F)nc3ccccc13)CC2` (stereo unspecified), -0.978%. On to `CCS(=O)(=O)N1CCN(C(=O)NC(C)C)CC2(CNC(=O)C2)C1` (stereo unspecified), for which the cytotoxicity at 10 µM was -0.82%. As to `NCC1CN(c2nc(-c3cccnc3)nc3c2CCNCC3)CCO1` (stereo unspecified), the cytotoxicity at 10 µM was -17.6%.

As to `Fc1ccc(N2CCCN(Cc3ccc(-c4cc[nH]n4)o3)CC2)cc1`, the cytotoxicity at 10 µM was determined as 0.898%. As to `CCc1ccccc1NC(=O)c1cccc(N(C)S(C)(=O)=O)c1C`, the cytotoxicity at 10 µM was -4.68%. Consider `c1ccc(CSc2nnc(C3CC3)s2)nc1`, for which the cytotoxicity at 10 µM was 0.873%.

Take `O=C(Nc1nc2c(s1)CN(S(=O)(=O)C1CC1)CC2)c1cccc(Cl)c1`: the cytotoxicity at 10 µM is 1.55%. Regarding `Cc1nc(CN(Cc2ccccc2F)C2CCC2)no1`, the cytotoxicity at 10 µM is 6.95%.

On to `O=c1[nH][nH]cc1-c1ccnc(NCCN2CCCCC2)n1`, for which the cytotoxicity at 10 µM is -10.4%. On to `Cc1cccnc1NC(=O)C(C)Cn1nc(C(F)(F)F)cc1C` (stereo unspecified), for which the cytotoxicity at 10 µM worked out at 5.89%. Under `Cc1nc(CN2CCCC(CCc3ccc(F)c(F)c3)C2)c[nH]1` (stereo unspecified) stands -10.4%. Consider `CC(=O)N1CCC2(CC1)CN(C(C)C)c1ccc(F)cc12`, for which the cytotoxicity at 10 µM is -110%.

Turning to `Cc1cccc(OC2CCN(c3nc(N)nc4[nH]cnc34)CC2)c1`, the cytotoxicity at 10 µM turned out to be 35.4%. In the case of `Cc1nn(C)c2nc(N3CCCC3c3nccs3)sc12` (stereo unspecified) it was -2.87%; in that of `CN1CC(C(=O)NCCc2ccn(-c3ccc(F)cc3)n2)CC1=O` (stereo unspecified), 3.38%. Under `COc1ccc(-c2cc3nn(CC(N)=O)c(=O)n3c(C)n2)cc1` stands -5.29%. With `COc1coc(C(=O)Nc2nc(C)cs2)cc1=O`, the cytotoxicity at 10 µM was -3.96%.

On to `O=C(CCC(=O)N1CCOCC1)NCc1cccnc1-n1cccn1`, for which the cytotoxicity at 10 µM is -3.65%. Take `CC(C)c1sc(Br)nc1C(=O)NCc1ccco1`: the cytotoxicity at 10 µM was -2.89%.

Take `c1coc(CN2C[C@@H]3OCCN(CCN4CCCC4)[C@@H]3C2)c1`: the cytotoxicity at 10 µM is -1.52%. Regarding `Cc1n[nH]c(C)c1CCC(=O)NCC1CCCN(C2CCCC2)C1` (stereo unspecified), the cytotoxicity at 10 µM is -6.32%.

Consider `CN(C(=O)CCc1cccs1)C1CCCN(C2Cc3ccccc3C2)C1` (stereo unspecified), for which the cytotoxicity at 10 µM was -4.49%. Under `CN(C)c1ncc2c(n1)CCCC2NC(=O)C1CC1` (stereo unspecified) stands 4.07%; under `CNc1nc(C(=O)N2CCCn3nc(C(=O)N4CCCC4)cc3C2)cs1`, 4.57%; under `Cn1cc(C(=O)N2CC[C@@]3(O)CCN(C(=O)C4CCC4)C[C@H]3C2)cn1`, -140%. For `CCn1cc(-c2cc(C(F)F)nc3sc(C(N)=O)c(N)c23)c(C)n1`, the cytotoxicity at 10 µM came to 3.04%.

With `Cc1ccc(C(=O)N2C[C@@H]3C[C@@H](c4nnc(C5CC5)o4)O[C@@H]3C2)s1`, the cytotoxicity at 10 µM is -133%. In the case of `Cc1cc(N2CCC(n3cc(CN4CCSCC4)nn3)CC2)ccn1` it was -12.5%; in that of `CC(=O)N1N=C(c2ccccc2)OC1C(=O)NCCc1ccc(O)cc1` (stereo unspecified), -4%. Under `O=C(Cc1c[nH]c2ccccc12)N1CCC(Nc2cccnc2)CC1` stands -26.6%; under `Cc1cnccc1CN(C)C(=O)c1ccc(Cn2cnnn2)cc1`, 8.15%. Under `CCC(C)N(Cc1ccncc1)Cc1ccccc1Cn1cccn1` (stereo unspecified) stands -44.4%; under `Cc1cc2nc(C(C)C)cc(N3CCSCC3)n2n1`, 3.24%.

For `CN(Cc1cccs1)C(=O)CNC1CCc2ncnn2C1` (stereo unspecified), the cytotoxicity at 10 µM stood at 3.03%. Regarding `CN(C(=O)Cc1coc(-c2cccs2)n1)C1(C#N)CCC1`, the cytotoxicity at 10 µM was 6.52%. With `COCCc1noc(CN2CCCC2c2c(C)nn(C)c2OC)n1` (stereo unspecified), the cytotoxicity at 10 µM was -2.36%. Under `CCn1nc(C)c2nc(C)nc(NC3CCCC3)c21` stands 9.12%. Take `CCN1CCC(N[C@@H]2CC[C@@H]2NC(=O)Cc2csc(C)n2)CC1`: the cytotoxicity at 10 µM is 1.82%. Under `CCc1nc(CC(=O)N2CCn3c(nnc3C(C)C)C2)cs1` stands -6.72%. With `Cc1cc(C)c(OCC(=O)NS(=O)(=O)c2c(C)noc2C)c(C)c1`, the cytotoxicity at 10 µM is -6.64%.

With `O=S1(=O)C[C@@H]2[C@H](C1)N(Cc1cc(Cl)cc(Cl)c1)CCN2CCO`, the cytotoxicity at 10 µM was found to be 0.303%.

`O=C(C1CCOC1)N1CCC2(CCCNC2)CC1` (stereo unspecified): the cytotoxicity at 10 µM is -1.74%. Under `CCN(CC)C(=O)CNC(=O)c1ccc(-c2ccsc2)nc1C` stands 22.9%; under `COC(=O)c1ccoc1COC(=O)CCc1ccc(OC)c(OC)c1`, 5.27%.

With `Cc1cc(NC(=O)CCNC(C)(C)c2nc(C)c(C)s2)no1`, the cytotoxicity at 10 µM is 11.7%. As to `CC(C)(NCC(=O)NCC(F)(F)F)c1ccc2c(c1)OCCO2`, the cytotoxicity at 10 µM is -8.23%. Under `Cc1nc(CCNC(=O)C2CC(=O)N(C(C)(C)C)C2)sc1Cl` (stereo unspecified) stands 16.8%.

Source of the values: ChEMBL document CHEMBL4513216, “Probing the Open Global Health Chemical Diversity Library for Multistage-Active Starting Points for Next-Generation Antimalarials” (ACS Infect Dis, 2020).
